Screening results from PubChem.
PolyA inh: yeast polyadenylation inhibition. S. cerevisiae SKY197-pL101 polyadenylation reporter, beta-gal luminescence; efflux-impaired pdr1/pdr3 knockout yeast; score 100 = 6 SD above DMSO. activity score, % at 12 µM. 0.02% of 300,000 active. AID 1875;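 active means lowest replicate activity score at least 50, where 100 means six control SD above control mean; inconclusive means lowest score under 50 but half or more replicates reach 50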;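 further: yeast exposed to compound for 9 h at 30 °C; higher score means more reporter readthrough which indicates perturbed polyadenylation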
ALR inh: human ALR oxidase inhibition via reduced H2O2. AID 485317. purified ALR, DTT oxidation, H2O2 HRP-luminol luminescence. P55789. inhibition, % (test concentration not listed). 3.8% of 290,000 active;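 active means mean replicate inhibition above about 79%, with every replicate also reaching it, limit read from the data; inconclusive means only one of the two criteria met; inactive means mean below limit and not every replicate reaching it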
Arr AP2 block: human beta-arrestin and AP2 interaction inhibition; FITC-arrestin peptide / GST-AP2 beads, flow cytometry; AP2 beta2 appendage carries R879A mutation; 0.31% of 340,000 active; inhibition, % at 10 µM;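 active means inhibition above a set limit, near 3 SD of compounds lacking own fluorescence, cut at about 54% in these data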;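 further: plate controls were DMSO wells for no effect and 5 µM unlabelled arrestin peptide for full effect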
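System: GST-AP2 R879A glutathione beads; medium: PBS, Tween 20 0.05%, BSA 0.1%; reagent: fluorescein-tagged arrestin peptide at 50 nM final; schedule: pre-incubation 12 min, peptide binding 1 h, room temperature; detection: flow cytometry, FL1 (488/535 nm); read-out: inhibition as reduced fluorescein signal on beads, percent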
NLRP3 yeast inh: blocks the NALP3 inflammasome reconstituted in yeast; inhibition, % at 10 µM; Yeast reconstituted NLRP3/ASC/caspase-1, beta-gal luminescence, 24 h; 0.39% of 330,000 active;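 active means inhibition of 50% or more; inactive means inhibition below 50%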;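 further: plate controls were induced DMSO wells for no effect and uninduced yeast grown without galactose for full effect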
DSG3 Ab inh: blocks pemphigus antibody binding to human desmoglein-3; P32926; DSG3-coupled beads, scFv-anti-DSG3-GFP binding, flow cytometry; hits give low values; binding (percent of control), % at 10 µM; 0.48% of 310,000 active;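 active means binding more than 3 SD below its plate's average and above zero; inconclusive means below that plate limit but binding exactly zero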;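 further: hits lower antibody fragment binding to DSG3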
Target sequence (P32926 whole entry, looked up, the tested form may be a part): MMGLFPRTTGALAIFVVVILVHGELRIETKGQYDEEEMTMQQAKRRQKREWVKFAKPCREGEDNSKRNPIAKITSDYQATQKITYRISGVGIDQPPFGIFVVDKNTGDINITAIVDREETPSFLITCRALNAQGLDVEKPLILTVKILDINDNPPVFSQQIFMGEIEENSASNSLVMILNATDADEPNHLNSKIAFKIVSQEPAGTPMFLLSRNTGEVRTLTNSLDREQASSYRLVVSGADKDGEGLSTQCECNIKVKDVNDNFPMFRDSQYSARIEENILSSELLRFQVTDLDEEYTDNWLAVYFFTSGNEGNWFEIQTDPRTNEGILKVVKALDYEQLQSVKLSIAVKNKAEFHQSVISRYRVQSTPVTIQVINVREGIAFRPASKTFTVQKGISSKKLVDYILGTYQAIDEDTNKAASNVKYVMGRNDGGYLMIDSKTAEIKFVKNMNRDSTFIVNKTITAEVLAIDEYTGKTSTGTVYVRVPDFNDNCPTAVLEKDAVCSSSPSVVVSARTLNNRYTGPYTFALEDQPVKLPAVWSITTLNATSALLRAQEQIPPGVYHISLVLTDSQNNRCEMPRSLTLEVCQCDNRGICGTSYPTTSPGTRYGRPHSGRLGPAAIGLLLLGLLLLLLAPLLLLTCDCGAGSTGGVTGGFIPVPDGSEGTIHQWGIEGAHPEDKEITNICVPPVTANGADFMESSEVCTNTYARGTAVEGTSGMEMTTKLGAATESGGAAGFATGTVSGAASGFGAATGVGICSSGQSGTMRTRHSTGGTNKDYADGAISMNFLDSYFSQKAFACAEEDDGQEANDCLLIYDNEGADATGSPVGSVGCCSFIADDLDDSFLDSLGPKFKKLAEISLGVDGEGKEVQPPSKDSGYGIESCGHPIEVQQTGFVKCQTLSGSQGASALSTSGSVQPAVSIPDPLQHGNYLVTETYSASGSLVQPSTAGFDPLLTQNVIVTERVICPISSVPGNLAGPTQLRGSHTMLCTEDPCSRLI
NALP1 yeast inh: inhibitors of NALP1 inflammasome in yeast. S. cerevisiae NALP1/ASC/caspase-1 growth, X-gal OD620, 72 h. inhibition, % at 10 µM. 0.61% of 280,000 active. AID 2071; in the data active means inhibition mostly above about 24%, no sharp cut-off; inactive means mostly below about 32%
* marks the source's active call; other numbers are inactive results; ? = inconclusive; . = no result shown. A selection: hits, their analogues and other compounds. The true share with any hit is near 4.6%.

SMILES | PolyA inh | ALR inh | Arr AP2 block | NLRP3 yeast inh | DSG3 Ab inh | NALP1 yeast inh
CC[C@@H]1[C@H]2CCCC(=O)N3CC[C@@H](C[C@@H]1Nc1ccccc1)[C@@H]23 | 29.7 | 98.8* | -0.8 | 4.2 | 98.8 | 13.2
COc1ccccc1N1CCN(/N=C\c2sccc2C)CC1 | -11.3 | 94.7* | -5.8 | 37.9 | 97.6 | -4.0
O=C(NCc1ccc2c(c1)OCO2)c1cc(-c2ccccc2)c(N2CCOCC2)s1 | 13.9 | 8.6 | -6.9 | 21.0 | 104.1 | -6.6
O=C(O)C(CO)N=Cc1c(O)c2ccccc2oc1=O (configuration not stated) | 17.7 | -3.2 | 18.2 | 14.1 | 105.1 | -10.6
CCN(CCNC(=O)c1cc(C)nn1-c1ccccc1)c1ccccc1 | -4.8 | 98.8* | 0.9 | -3.4 | 99.0 | 25.4
O=C(CN1CCCCC1)NC(=O)NCc1ccccc1 | 18.1 | -1.5 | 1.4 | 12.1 | 117.0 | 10.4
CCCCC1CCC(C(=O)N(CCC(C)C)c2c(N)n(CCCC)c(=O)[nH]c2=O)CC1 (configuration not stated) | . | . | . | . | 97.4 | .
CCN(C[C@H]1N[C@@](Cc2ccccc2)(C(=O)OC)[C@H]2C(=O)N(Cc3ccccc3)C(=O)[C@@H]12)C(=O)Nc1ccc(C(F)(F)F)cc1 | . | -1.7 | -8.0 | 19.0 | 100.5 | .
Cn1c(=O)c2[nH]c(N=NNc3ccccc3F)nc2n(C)c1=O | -9.5 | 98.2* | 40.4 | 20.9 | . | -17.5
O=C(Nc1cccc(Cl)c1)Nc1cccc(Cl)c1 | -3.4 | -5.7 | 8.4 | 10.6 | ? | -4.6
CCN(CC)c1ccc(CN(C(=O)c2cccs2)C2CCS(=O)(=O)C2)cc1 (configuration not stated) | 9.8 | 99.3* | -0.4 | 9.0 | 109.6 | 4.5
O=C(Nc1cc(Br)c(O)c(Br)c1)c1cccc(NC(=O)c2ccco2)c1 | 5.8 | 98.4* | -20.0 | 24.4 | 130.1 | 16.5
Cc1cccc(C(=O)N2CCCC(CCC(=O)N3CCN(c4ccccn4)CC3)C2)c1 (configuration not stated) | 2.9 | 4.1 | -0.7 | 3.1 | 112.8 | 1.9
O=C(Cn1cnc2c(nnn2Cc2ccc(Cl)cc2)c1=O)c1ccccc1 | -11.9 | 5.9 | 31.6 | -1.4 | 61.7* | 3.9
CNC(=O)c1cc2cc(Br)ccc2s1 | -19.7 | . | 5.1 | 7.0 | 114.5 | 8.8
CCc1ccc(NC(=O)COC(=O)CN2C(=O)COc3ccccc32)cc1 | -5.2 | -8.8 | 5.8 | 4.2 | 95.8 | 40.8*
CCC/C=C/c1ccc(CN2C(CC(C)C)C(=O)N(Cc3cn(Cc4ccco4)nn3)CCS2(=O)=O)cc1 (configuration not stated) | . | . | . | . | 97.2 | .
CSc1cccc(NC(=O)Nc2ccccc2C(N)=O)c1 | -6.8 | 91.5* | -12.6 | 10.8 | 94.8 | -13.9
CCN(CC)CCCNC(=S)N1CCN(c2nc(-c3ccccc3)cs2)CC1 | -19.5 | 22.1 | 19.0 | 14.3 | 94.0 | 10.4
O=C(CC(=O)Nc1cccc(F)c1)Nc1cccc(F)c1 | ? | -5.6 | 11.9 | 12.7 | 121.8 | 14.1
Cc1ccc(C2(C)NC(=O)N(Cc3c(C)noc3C)C2=O)cc1 (configuration not stated) | -8.5 | -0.7 | 2.0 | 5.0 | 104.1 | 19.4*
CCCOC(=O)c1ccc(O)c(OC)c1 | 10.1 | -0.9 | 8.6 | 6.2 | 99.0 | 0.5
O=C(CNCC1CCCCC1)Nc1ccc(N2CCCCC2)cc1 | 4.4 | 97.9* | . | 20.5 | . | 13.3
O=C(CSc1nccc(-c2ccc(Br)cc2)n1)NCCc1ccccc1 | 0.2 | 13.9 | 10.7 | 9.0 | 69.0* | 43.8
O=C(c1ccc(F)cc1Cl)N1CCN(S(=O)(=O)c2cccs2)CC1 | 2.9 | -3.5 | -10.6 | 0.8 | 106.4 | 1.5
SMILES | PolyA inh | ALR inh | Arr AP2 block | NLRP3 yeast inh | DSG3 Ab inh | NALP1 yeast inh
N/C(=N\OC(=O)c1ccc(Cl)cc1)c1ccc(Cl)cc1 | -11.6 | -0.5 | -9.2 | 32.6 | . | -141.5
Cc1ccc(NC(=O)Cn2nnc(C(=O)Nc3ccc(F)c(Cl)c3)c2N)cc1 | -13.2 | -0.6 | 19.1 | 4.7 | 102.8 | 37.0*
O=c1c2nnn(Cc3ccccc3)c2ncn1-c1ccccc1 | 8.9 | -9.6 | -3.9 | 7.3 | . | 18.3
Oc1c(CN2CCN(c3ccccn3)CC2)cc(Cl)c2cccnc12 | -51.4 | -14.0 | -6.3 | 37.1 | 96.6 | 79.2*
Cn1c(CO)nc2cc(N)ccc21 | 11.1 | 79.6* | 36.3 | 1.5 | 92.5 | 13.3
COc1ccc(N=C2SCC(=O)N2CCc2ccc(OC)c(OC)c2)cc1 | -10.7 | 0.7 | -10.6 | 9.2 | 96.9 | .
CC(C)(C)c1ccc(C(=O)c2c[nH]c(C(=O)NCCCN3CCOCC3)c2)cc1 | 6.0 | 0.8 | 16.4 | 16.0 | -3.8* | 32.2
O=C(CC1Sc2ccccc2NC1=O)NNc1ccc(F)cc1 (configuration not stated) | . | . | -2.0 | . | 98.5 | .
CCOc1ccc2c(c1)nc(SCC(=O)c1cccs1)n2C | -0.4 | 97.0* | -7.3 | 9.1 | 70.7 | 12.3
COc1cc(-c2nc(S(=O)(=O)c3ccc(C)cc3)c(N(C)C)o2)cc(OC)c1OC | 7.0 | -1.3 | 28.7 | -13.9 | 92.1 | 8.7
Cc1c(NC(=O)c2cc(-n3cnnc3)ccc2Cl)cccc1-c1nc2ccccc2s1 | -3.4 | 87.5* | 12.2 | -18.9 | . | 31.0
O=C(COC(=O)c1c(F)cccc1F)Nc1cccc(S(=O)(=O)N2CCCCC2)c1 | . | . | . | . | 94.2 | .
O=C(CSc1ncnc2ccccc12)c1ccc2c(c1)OCCO2 | -18.8 | 98.9* | . | 33.0 | 102.3 | 29.7
CCN1CCN(CCC2Oc3cc([N+](=O)[O-])ccc3NC2=O)CC1 (configuration not stated) | 18.2 | 3.2 | -0.2 | 2.3 | . | -0.9
O=C(CN1CCCCC1)NNc1nc(-c2ccccc2)c2cc(Br)ccc2n1 | 5.0 | 89.8* | 48.2 | 17.2 | 98.2 | -5.2
CC1(C)Cc2ccccc2C(/C(=N\Nc2cccc(Cl)c2)C(N)=O)=N1 | -8.2 | -13.8 | -2.2 | 26.8 | 67.8* | -0.9
O=C(O)c1cccc(N2C(=O)CSC2=S)c1 | -2.0 | 79.1* | -23.8 | 10.8 | 92.2 | 5.3
O=C(CSc1nnc(CNC(=O)c2ccccc2F)o1)Nc1ccc2c(c1)OCO2 | -4.1 | 98.9* | -9.6 | 2.5 | 85.7 | -2.6
Nc1nc(-c2cc3c(cc2Cl)OCCO3)cs1 | 2.4 | 99.4* | -20.9 | 20.2 | 118.2 | 14.2
CC(=O)N(C)c1cccc(-c2ccc3nnc(C)n3n2)c1 | -7.5 | . | -19.9 | 8.4 | 96.5 | 9.0
CCc1noc(C)c1C(=O)NCCN1C(=O)S/C(=C\c2ccccc2F)C1=O | . | . | . | . | 102.9 | .
Cc1ccc(NC(=O)CSC(C)C(=O)OCC(=O)N2CCN(C(=O)c3ccco3)CC2)cc1 (configuration not stated) | 4.0 | 9.5 | -6.6 | 14.8 | 102.6 | .
c1cncc(-c2csc(-c3cccnc3)n2)c1 | 9.2 | -2.5 | -7.1 | 24.8 | 105.1 | 8.3
Cc1ccc(N2C(=O)CC(Sc3cccs3)C2=O)cc1 (configuration not stated) | 18.3 | 56.1 | -3.2 | 32.2 | 107.2 | 2.5
COc1ccc([C@H]2CC(=O)C=C(c3ccc(OC)c(F)c3)C2)cc1 | . | 0.9 | -2.8 | 29.0 | 102.9 | .
Cn1c(N2CCC(C(N)=O)CC2)nc2c1c(=O)n(Cc1ccc(Cl)cc1)c(=O)n2C | -9.2 | -4.0 | 23.3 | 19.8 | 99.7 | 5.9
CCCCn1ccnc1C(=O)c1cccc(S(=O)(=O)N2CC(C)CC(C)C2)c1 (configuration not stated) | -18.2 | . | 12.2 | 8.5 | 97.5 | 42.0
O=c1[nH]nc(-c2ccccc2)c2ccccc12 | 25.5 | -5.3 | 2.3 | 4.8 | 100.4 | 24.4
